High-throughput results from PubChem BioAssay.
core dimer inh: blocks dimerization of HCV core protein; inhibition, % at 5 µM; 300,000 compounds, 0.33% hits; TR-FRET GST/Flag-core106 dimerization, 1536-well;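 active means inhibition above the mean of all tested compounds plus 3 SD, set per screening campaign, cut at about 45% in these data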
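Material: Tagged HCV core106 pair (GST and Flag) | Amount: GST-core106 13.5 nM, Flag-core106 17 nM | Medium: KF-containing HEPES buffer, pH 7.45, DTT, CHAPS, BSA | Reagent: Eu donor and XL665 acceptor anti-tag antibodies | Schedule: 4 h at 22.5 °C | Technique: Time-resolved FRET, ex 340 nm, em 617 and 671 nm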
rCAG RNA binder: binds r(CAG) RNA repeats | r(CAG) RNA repeat, TO-PRO-1 dye displacement fluorescence | inhibition, % at 3 µM | 370,000 compounds, 1.3% hits | AID 651821;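 active means inhibition above the plate cutoff, the mean of all test compounds on that plate plus 3 SD, cut at about 35% in these data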;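 further: 0% = DMSO alone and 100% = 100 µM mitoxantrone as full dye displacement; higher means more dye released from RNA so lower well fluorescence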
NS3 helicase inh: inhibitors of Hepatitis C virus NS3 helicase | NS3 helicase DNA unwinding, Cy5 molecular beacon fluorescence | inhibition, % at 10.9 µM | 290,000 compounds, 0.56% hits;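 active means inhibition above the mean of all tested compounds plus 3 SD, set per campaign, cut at about 35% in these data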;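 further: 0% = DMSO wells and 100% = thioflavine S control wells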
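System: HCV NS3 helicase fragment; control set: DMSO and thioflavine S; technique: Cy5 fluorescence at 0 and 60 min, beacon hairpin quenching; reagent: beacon DNA duplex substrate plus ATP; replicates: singlicate; schedule: 1 h reaction at 25 °C, ATP-initiated; medium: MOPS buffer pH 6.5 with MgCl2, DTT, Tween20, BSA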
TAAR1 antagonist: human TAAR1 antagonism; CHO RD-HGA16 TAAR1, Fluo-8 calcium fluorescence, antagonist; inhibition, % at 3 µM; 360,000 compounds, 1.5% hits; AID 624466;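 active means inhibition above a per-plate cutoff, the mean inhibition of test compounds on that plate plus 3 SD, cut at about 49% in these data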;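 further: 0% = DMSO plus EC80 beta-PEA response and 100% = DMSO alone without agonist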
Target sequence (Q96RJ0 whole entry, looked up): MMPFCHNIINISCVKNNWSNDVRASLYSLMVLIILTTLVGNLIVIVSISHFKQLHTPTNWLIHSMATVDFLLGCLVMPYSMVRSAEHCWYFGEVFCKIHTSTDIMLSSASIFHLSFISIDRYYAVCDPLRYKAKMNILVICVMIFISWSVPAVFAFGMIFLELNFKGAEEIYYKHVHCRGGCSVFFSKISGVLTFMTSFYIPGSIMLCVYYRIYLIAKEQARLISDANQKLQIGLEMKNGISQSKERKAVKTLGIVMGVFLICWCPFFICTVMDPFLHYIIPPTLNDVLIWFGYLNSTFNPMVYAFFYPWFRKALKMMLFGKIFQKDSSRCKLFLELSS
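Material: RD-HGA16 CHO cells with stable hTAAR1 and Gα16; Dosing: single nominal final test compound concentration of 3 µM; Schedule: seeding 17-24 h prior, 75-min 37 °C, 30-min RT dye loading; Detection: kinetic Fluo-8 calcium fluorescence measurement; Measure: % inhibition from peak post-agonist over basal fluorescence ratio; Benchmarks: vehicle and agonist controls.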
TAAR1 ag: agonists of human TAAR1. CHO RD-HGA16 TAAR1, Fluo-8 calcium fluorescence; vehicle wells 0%, saturating PEA agonist 100%. activation, % at 3 µM. 360,000 compounds, 0.99% hits;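 active means activation above the mean activation of all test compounds in the run plus 3 SD, cut at about 38% in these data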
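Assay system – CHO-derived RD-HGA16 cells with stable Gα16 and human TAAR1 · Compound dosing – one-point dosing at 3 µM (nominal) · Incubation – 17-24 h seeding, 75 min 37 °C dye, 30 min RT · Measured by – kinetic Fluo-8 calcium fluorescence · Control set – DMSO vehicle as 0%, PEA at EC100 as 100% · Repeats – single well for each compound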
TAAR1 nonsel count: nonselective antagonist in TAAR1 antagonist counter-screen | shares compounds with TAAR1 antagonist | counterscreen cell line, calcium fluorescence, antagonist mode | inhibition, % at 3 µM | 2,400 compounds, 77% hits | AID 651780; in the data active means inhibition above about 22%;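 further: CHO-Ga16 host cells stimulated with ATP at an EC80 level; 0% = agonist EC80 plus vehicle and 100% = vehicle without agonist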
TAAR1 antag conf: confirmation of human TAAR1 antagonists; shares compounds with TAAR1 antagonist; TAAR1-expressing cells, fluorescence antagonist read-out; inhibition, % at 3 µM; 2,400 compounds, 40% hits; AID 651785; in the data active means inhibition above about 49%;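 further: CHO-Ga16 host cells challenged with agonist PEA near its EC80; 0% = agonist at EC80 plus vehicle and 100% = vehicle with no agonist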
Ga16 ag counter: nonselective Ga16 agonist in TAAR1 antagonist counter-screen. shares compounds with TAAR1 antagonist. Ga16-expressing cells, calcium fluorescence, agonist counterscreen. activation, % at 3 µM. 2,400 compounds, 18% hits. AID 651953; in the data active means activation above about 12%;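 further: 0% = vehicle wells and 100% = saturating stimulus response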
TAAR1 ag counter: counter-screen for human TAAR1 antagonists: TAAR1 agonists. shares compounds with TAAR1 antagonist. hTAAR1 cell line, fluorescence activation, agonist mode. activation, % at 3 µM. 2,400 compounds, 2% hits; in the data active means activation above about 37%;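 further: CHO cells stably expressing TAAR1 with calcium dye readout; 0% = DMSO vehicle and 100% = full agonist response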
An asterisk follows results filed as active; . = no result given. The list is not random: actives were taken first. Their share in the collection is about 3.7%.

SMILES	core dimer inh	rCAG RNA binder	NS3 helicase inh	TAAR1 antagonist	TAAR1 ag	TAAR1 nonsel count	TAAR1 antag conf	Ga16 ag counter	TAAR1 ag counter
COc1ccc(-n2c(SCC(=O)NCC3CCCO3)nnc2-c2ccncc2)cc1 (configuration not stated)	.	0	.	.	.	.	.	.	.
CN(C)S(=O)(=O)c1cccc(NC(=O)COc2ccccc2C(=O)Nc2ccccc2)c1	.	8	.	72*	24	53*	65*	14*	12
COC(=O)N[C@@H]1C[C@H]2[C@@H]3CC[C@H]4C[C@@H](OC)CC[C@]4(C)[C@H]3CC[C@]12C	.	2	.	55*	10	20	40	7	6
O=C(COC(=O)c1ccc2c(c1)C(=O)N(CCc1ccccc1)C2=O)Nc1ccc(OC(F)F)cc1	9	1	3	15	13	.	.	.	.
CCOc1ccc(-n2c(C)cc(/C=N\NC(=O)CC(=O)NC3CCCCC3)c2C)cc1	17	-4	-6	57*	0	25*	47	5	-1
COc1cc2c(cc1OC)CN(C(=S)Nc1ccc(Cl)cc1)CC2	-9	3	-5	57*	10	21	53*	12*	2
CC(NCc1ccco1)C(=O)N1CCN(Cc2ccccc2F)CC1 (configuration not stated)	.	6	.	.	.	.	.	.	.
COC(=O)[C@H](CC(C)C)N(CCCc1cn(Cc2ccc(C)cc2)nn1)S(=O)(=O)c1ccccc1Br	.	2	.	.	.	.	.	.	.
CC(C)=CCC/C(C)=C/CN1C(=O)N(c2ccc(F)cc2)[C@H]2C[C@@H](c3ccccc3)[C@@H](C)[C@@H](C(=O)N3CCOCC3)C[C@H]21	.	5	.	65*	2	35*	59*	1	1
CCOC(=O)C1=C(C)N=c2s/c(=C\c3ccc(OC(C)=O)cc3)c(=O)n2C1/C=C/c1ccccc1 (configuration not stated)	32	5	3	2	2	.	.	.	.
O=C(Nc1cccc(NC(=O)c2cncc(Br)c2)c1)c1cncc(Br)c1	17	6	-1	67*	33	29*	52*	17*	15
O=C(CSc1c(Cl)cccc1Cl)N1CCC(c2nc3ccccc3s2)CC1	13	-1	0	59*	18	44*	50*	12*	11
O=C(CCn1nnc2ccccc21)N1CCN(c2ccc(F)cc2)CC1	.	0	.	.	.	.	.	.	.
COc1ccc(CCN(C)C(=O)c2cc(-c3ccccc3)nc3ccccc23)cc1OC	.	-9	-4	13	3	.	.	.	.
COc1cccc(-c2csc(N3CCN(C(=O)Nc4ccc(F)cc4)CC3)n2)c1	8	3	-8	79*	11	55*	64*	11	6
Nc1nc2c(ncn2[C@@H]2O[C@H](C(=O)NCCc3c[nH]c4ccccc34)[C@@H](O)[C@H]2O)c(=O)[nH]1	.	2	.	-18	5	.	.	.	.
COc1ccc(-c2cc(C(=O)N3CCN(c4ncccn4)CC3)c3ccccc3n2)c(OC)c1	9	4	-11	74*	16	31*	54*	8	9
CSC[C@H](NC(=O)COc1cc2c(c3oc(=O)c(C)c(C)c13)CCC(C)(C)O2)C(=O)O	-1	24	10	-11	3	.	.	.	.
CCc1c(C)c2cc(Cl)c(O)c(CN(C)C)c2oc1=O	8	6	10	-27	5	.	.	.	.
O=C(O)Cn1c(=O)c2c3c(sc2n(Cc2ccccc2F)c1=O)CCCC3	0	25	12	56*	3	5	38	3	7
COc1ccc(CN(CCN2CCOCC2)C(=O)c2ccccc2C)cc1OC	.	1	.	.	.	.	.	.	.
COc1cc2c(-c3ccccc3)c(C)oc2cc1/C=N/NC(N)=S	27	8	.	103*	-4	17	10	5	14
Cc1ccccc1NC(=O)c1c(C)[nH]c(=S)c(C#N)c1-c1ccc(Cl)cc1	12	15	10	-5	0	.	.	.	.
N#CC(C#N)=C1C=C2C=C(N3CCCCC3)CCC2CC1 (configuration not stated)	-21	.	-4	.	.	.	.	.	.
O=C(Nc1ccc(Cl)cc1)N(Cc1cccs1)Cc1cccs1	9	5	-1	71*	14	29*	45	5	1
CCc1nc(SCC(=O)NCCc2ccccc2)n[nH]1	-3	0	6	75*	33	-2	70*	0	49*
O=C(CN1CCN(S(=O)(=O)c2ccc(F)c(F)c2)CC1)Nc1ccccc1C(=O)NC1CC1	.	3	.	49*	14	22*	35	5	11
COC(=O)CNC(c1ccccc1)c1cc(Cl)ccc1NC(=O)c1cccc(Cl)c1 (configuration not stated)	-1	-4	-11	87*	-1	11	34	2	6
CN(Cc1ccccc1)C(=O)OCc1cn(Cc2ccc(C(F)(F)F)cc2)nn1	.	-1	.	.	.	.	.	.	.
